From PubChem
NPY1 pot ag = human NPY-Y1 potentiation or agonism, primary screen; P25929; NPY-Y1 expressing cells, potentiator/agonist activation; 220,000 compounds, 0.37% hits; activation, % at 3.6 µM; in the data active means activation above about 33%, passing the limit was not always enough;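 further: cells stimulated with NPY at EC10 then isoproterenol at EC100; 0% = low agonist plus stimulus and 100% = saturating agonist plus stimulus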
S1P4 agonist = human S1P4 receptor agonism. O95977. S1P4-expressing cell line, agonist reporter assay. activation, % at 4.98 µM. 220,000 compounds, 0.35% hits; in the data active means activation above about 11%;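 further: 0% = DMSO vehicle and 100% = reference agonist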
NPY Y2 blocker = blocks the human neuropeptide Y Y2 receptor. P49146. NPY-Y2 expressing cells, antagonist mode. inhibition, % at 2.7 µM. 140,000 compounds, 0.99% hits; in the data active means inhibition above about 17%;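 further: 0% = vehicle with agonist challenge and 100% = reference antagonist with challenge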
Target sequence (P49146 whole entry, looked up): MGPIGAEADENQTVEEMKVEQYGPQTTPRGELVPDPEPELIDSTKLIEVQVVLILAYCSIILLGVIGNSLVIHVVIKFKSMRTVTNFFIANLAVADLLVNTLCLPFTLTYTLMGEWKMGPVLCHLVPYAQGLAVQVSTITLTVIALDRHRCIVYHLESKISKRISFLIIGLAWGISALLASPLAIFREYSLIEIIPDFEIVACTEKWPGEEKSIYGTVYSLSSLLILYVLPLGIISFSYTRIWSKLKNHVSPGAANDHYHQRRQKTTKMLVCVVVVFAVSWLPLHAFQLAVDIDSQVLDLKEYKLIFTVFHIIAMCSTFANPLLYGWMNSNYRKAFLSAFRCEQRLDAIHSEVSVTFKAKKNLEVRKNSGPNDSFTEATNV
S1P4 antag = human S1P4 receptor antagonism; O95977; S1P4-expressing cells, antagonist mode, reporter read-out; inhibition, % at 4.98 µM; 220,000 compounds, 0.26% hits; AID 1510; in the data active means inhibition above about 29%;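 further: 0% = wells stimulated with agonist and 100% = vehicle wells without agonist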
NPY-Y1 antag = blocks the human neuropeptide Y Y1 receptor; P25929; 200,000 compounds, 1% hits; inhibition, % at 3.6 µM; AID 1040; HEK293-CNG Y1 cells, membrane potential fluorescence; NPY at EC95, then isoproterenol;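 active means inhibition above the campaign mean inhibition of all tested compounds plus 3 SD, cut at about 20% in these data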;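 further: 0% = DMSO wells given NPY plus isoproterenol and 100% = isoproterenol alone without NPY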
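Material: HEK293 Y1/CNG channel cell line; also added: NPY (25 nM), isoproterenol (1 µM), Ro 20-1724 (25 µM); doses: one concentration, 3.6 µM, in 0.4% DMSO; schedule: compound incubation 1 h at room temperature, readout 45 min post-stimulation; technique: membrane potential fluorescence; measure: fluorescence ratio normalized to % inhibition between controls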
NPY-Y2 PAM-ag = potentiators or agonists of human neuropeptide Y receptor Y2; P49146; cells expressing NPY-Y2, potentiator/agonist read-out; 220,000 compounds, 0.45% hits; activation, % at 3.6 µM; AID 1359; in the data active means activation above about 27%;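 further: cells stimulated with NPY near EC25 plus isoproterenol at EC100; 0% = vehicle plus submaximal agonist and 100% = vehicle plus saturating agonist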
NPY-Y1 pot conf = human NPY-Y1 potentiation or agonism, confirmation. shares compounds with NPY1 pot ag. cell-based NPY-Y1 potentiator/agonist assay. activation, % at 3.6 µM. 280 compounds, 20% hits. AID 1546; in the data active means activation above about 45%;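 further: cells challenged with NPY at its EC10 plus isoproterenol stimulus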
NPY-Y2 counter = potentiates or activates NPY-Y2, counter-screen for NPY-Y1 hits. shares compounds with NPY1 pot ag. HEK293-CNG cells, membrane-potential fluorescence (FLIPR), 1536-well. activation, % at 3.6 µM. 280 compounds, 20% hits. AID 1649; in the data active means activation above about 33%
NPY-Y1 agonist = activates human NPY-Y1, counter-screen for NPY-Y1 potentiators; 280 compounds, 50% hits; activation, % at 3.6 µM; AID 1697; shares compounds with NPY1 pot ag; HEK293 Y1-CNGC, membrane potential fluorescence, agonist mode;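 active means percent activation above the mean of DMSO-only control wells plus 3 SD of those wells, cut at about 18% in these data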;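 further: cells challenged with isoproterenol plus Ro 20-1724 with no NPY in test wells; Y1 agonism lowers isoproterenol-driven cAMP and reduces probe fluorescence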
NPY-Y2 agonist = counter-screen for NPY-Y1 potentiators or agonists: agonists of NPY-Y2. shares compounds with NPY1 pot ag. HEK293 Y2-CNGC, membrane potential fluorescence, agonist mode. activation, % at 3.6 µM. 280 compounds, 67% hits. AID 1698;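 active means activation above the solvent-only control wells' mean plus 3 SD, cut at about 11% in these data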;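 further: 0% = DMSO with isoproterenol and 100% = 40 nM NPY maximal response; agonism lowers cAMP so well fluorescence drops in active wells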
CNGC inh 2 = counter-screen for NPY-Y1 potentiators or agonists: CNG channel inhibitors; inhibition, % at 3.6 µM; 280 compounds, 42% hits; HEK293-CNG parental, isoproterenol cAMP, membrane potential fluorescence; shares compounds with NPY1 pot ag; AID 1704;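 active means inhibition above the mean of stimulated solvent-only control wells plus 3 SD, cut at about 22% in these data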;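 further: 0% = isoproterenol-stimulated DMSO wells and 100% = unstimulated DMSO wells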
Active calls of the source: *; x = no result given. Hits are enriched below; roughly 2.4% of the tested compounds scored in any of these assays.

SMILES	NPY1 pot ag	S1P4 agonist	NPY Y2 blocker	S1P4 antag	NPY-Y1 antag	NPY-Y2 PAM-ag	NPY-Y1 pot conf	NPY-Y2 counter	NPY-Y1 agonist	NPY-Y2 agonist	CNGC inh 2
CC(C)CNC(=O)c1ccc(Cl)c(Cl)c1	-1	0	2	7	-1	-6	x	x	x	x	x
CCn1cc(C(=O)N2CCN(c3cccc(Cl)c3)CC2)c2cc(OC)c(OC)cc2c1=O	13	0	-1	-6	-1	-6	x	x	x	x	x
COC(=O)CC1(C(=O)OC)Oc2ccc(Br)cc2C(=O)N1c1cc(Cl)c(Cl)cc1Cl (configuration not stated)	49*	0	x	1	x	18	22	5	10	7	20
C=CCNCCOc1ccc(C)cc1[N+](=O)[O-]	39*	0	x	-10	-2	4	0	5	-2	4	3
CC(Nc1nc(-c2ccc3c(c2)NC(=O)CO3)cs1)c1ccccc1 (configuration not stated)	6	-1	x	5	-3	13	x	x	x	x	x
COc1ccccc1NC(=O)Nc1ccc(-n2ccc(C(F)(F)F)n2)cc1	55*	-2	x	6	x	32	65*	49*	55*	38*	36*
COCc1cc(C)nc(SCC[N+](C)(C)CC(=O)Nc2cccc(C(F)(F)F)c2)c1C#N	54*	0	x	-4	-4	-6	22	12	16	6	4
Cc1nn(Cc2ccccc2Cl)c(C)c1C(=O)NCc1ccco1	-3	0	0	2	1	3	x	x	x	x	x
COC(=O)c1cc(C(=O)Nc2nnc(C3CC3)s2)cc([N+](=O)[O-])c1	2	0	2	-11	5	0	x	x	x	x	x
Cc1ccc(S(=O)(=O)N(CC(=O)N2CCC(C)CC2)Cc2ccccc2F)cc1	79*	1	1	-6	3	20	-5	0	-10	-6	1
Cc1cc(C)c(S(=O)(=O)n2nc(C)c(Br)c2C)c(C)c1	0	1	6	-1	3	9	x	x	x	x	x
CC(C)CCc1noc(CN(CC2CCC2)CC2CCCO2)n1 (configuration not stated)	-24	-1	x	7	x	-6	x	x	x	x	x
CC(C)CC(=O)NNC(=O)C(C)C	19	4	0	-3	0	-3	x	x	x	x	x
CCOC(=O)Cn1c(-c2ccccc2)nc2ccccc2c1=O	5	-1	6	-6	5	-9	x	x	x	x	x
O=C(NCCNS(=O)(=O)c1ccccc1)c1cc(OCC(F)(F)F)ccc1OCC(F)(F)F	8	-1	-1	-12	-4	-12	x	x	x	x	x
Cn1nc(C(F)(F)F)c(-c2ccc(F)cc2)c1NC(=O)Nc1ccc(F)cc1	48*	2	x	0	x	38	59*	45*	58*	52*	49*
CC(=O)c1c(C)nc(-c2ccc(Cl)cc2)nc1N	88*	-2	x	-13	-2	-10	4	-2	-12	-8	-6
CC(=O)c1sc(Nc2nc3ccc(F)cc3s2)nc1C	45*	3	-5	-2	-20	17	28	15	16	20*	19
Cc1ccn2c(Nc3ccccc3C)c(-c3ccncc3)nc2c1	41*	0	0	-16	-4	30	59*	50*	36*	50*	27*
CCc1cccc2c(/C=N/NC(=O)c3cccc(S(=O)(=O)Nc4ccccc4Cl)c3)c[nH]c12	46*	1	-2	-2	-9	-2	33	27	31*	19*	26*
O=C(O)CCCCCN1C(=O)C(O)=C(C(=O)/C=C/c2ccccc2)C1c1ccccc1[N+](=O)[O-] (configuration not stated)	17	1	x	-2	4	-16	x	x	x	x	x
O=C(COc1ccc(Cl)cc1Cl)Nc1nnc(C2=COCCO2)o1	-17	0	x	-2	7	-24	x	x	x	x	x
CCOc1ccc(CCNC(=O)CN2C(=O)NC(CCSC)C2=O)cc1OCC (configuration not stated)	-5	0	x	-7	0	-6	x	x	x	x	x
CC(C)N(C(=O)c1sc2cc([N+](=O)[O-])ccc2c1Cl)C(C)C	85*	-1	4	2	1	23	9	7	-2	18*	6
Cc1cccc(C(=O)NC(NC(=S)Nc2ccc(S(N)(=O)=O)cc2)C(Cl)(Cl)Cl)c1 (configuration not stated)	3	-3	2	-15	3	-6	x	x	x	x	x
SMILES	NPY1 pot ag	S1P4 agonist	NPY Y2 blocker	S1P4 antag	NPY-Y1 antag	NPY-Y2 PAM-ag	NPY-Y1 pot conf	NPY-Y2 counter	NPY-Y1 agonist	NPY-Y2 agonist	CNGC inh 2
O=C(COC(=O)c1cc[n+]([O-])cc1)Nc1ccc(F)c([N+](=O)[O-])c1	5	-1	1	-6	8	10	x	x	x	x	x
CC(C)Sc1ncc(S(=O)(=O)c2ccccc2)c(=O)[nH]1	-19	1	x	0	1	-8	x	x	x	x	x
O=C(NC1CC1)c1ccc2c(c1)C1C3CCC(C3)C1C(c1ccccc1)N2 (configuration not stated)	-4	0	-2	-1	1	-2	x	x	x	x	x
Cc1ccc(CNC(=O)c2cc3c(=O)n(C)c4ccccc4c3n2C)o1	-3	-2	-2	-25	-1	-9	x	x	x	x	x
COC(=O)[C@@H]1CC[C@H](C)[C@@H](c2ccc(C)cc2)N1C(=O)c1ccc(/C=N/OC[C@@H](O)[C@H]2O[C@@H]3OC(C)(C)O[C@@H]3[C@H]2O)cc1	39*	1	0	16	-3	16	6	0	-2	6	-10
N#Cc1c(-c2ccccc2)c(-c2ccccc2)nn(CC(=O)NNC(=O)Nc2ccc(Cl)c(Cl)c2)c1=O	38*	0	-1	-13	-10	5	43	28	34*	32*	32*
Cc1cccc(NS(=O)(=O)c2cc(C(=O)NCCC3=CCCCC3)ccc2Cl)c1	36	1	9	-7	-1	7	x	x	x	x	x
CCCCOn1c(C)c(C(=O)OCC)c2c3no[n+]([O-])c3ccc21	-16	2	5	-15	5	-7	x	x	x	x	x
O=C(O)COc1ccc(/C=N/NC(=O)Cc2ccc(Cl)cc2)cc1	3	2	x	-14	x	17	x	x	x	x	x
N#CC1=C(N)OC2=C(C(=O)CC(c3ccco3)C2)C1c1ccc(OCc2c(F)cccc2Cl)cc1 (configuration not stated)	63*	0	3	-17	1	-27	-2	-10	-3	-10	-3
O=C(N/N=C/c1c[nH]c2ccc(Br)cc12)C1CC1	58*	1	x	-3	x	28	40	34*	50*	43*	47*
COC(=O)c1ccc(C)c(NC(=O)CCc2ccc(OC)cc2)c1	105*	2	7	-6	2	8	-3	-4	-10	-12	-8
